pIC50: −log10 of the molar value. Each block holds one compound with its values, some of them ahead of it. The source made the active and inactive calls. The rule behind the calls is not given here.
Assays:
[1] = test system: A549; test: Downregulation of ARL6IP mRNA expression in human A549 cells at 10 uM incubated for 48 hrs by qRT-PCR analysis; format: functional, cell-based
In short: (§1)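 Cells treated 48 h. Total RNA extracted with Trizol, reverse-transcribed, and SYBR RT-qPCR run: 95 °C 30 s, then 40 cycles of 95 °C 6 s and 60 °C 20 s. mRNA normalized to the DMSO-treated group. Mean SD of three independent experiments, t-test versus DMSO.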

[2] = test system: NCI-H1299; test: Downregulation of […] mRNA expression in human NCI-H1299 cells at 10 uM incubated for 48 hrs by qRT-PCR analysis; format: functional, cell-based; in short: as §1
[3] = test system: NCI-H1299; test: Downregulation of CHEK1 mRNA expression in human NCI-H1299 cells at 10 uM incubated for 48 hrs by qRT-PCR analysis; format: functional, cell-based; in short: as §1
[4] = test system: NCI-H1299; test: Downregulation of ARL6IP mRNA expression in human NCI-H1299 cells at 10 uM incubated for 48 hrs by qRT-PCR analysis; format: functional, cell-based; in short: as §1
[5] = test system: MDA-MB-468; test: Downregulation of TACC3 mRNA expression in human MDA-MB-468 cells at 10 uM incubated for 48 hrs by qRT-PCR analysis; format: functional, cell-based; in short: as §1
[6] = test system: MDA-MB-468; test: Downregulation of ARL6IP mRNA expression in human MDA-MB-468 cells at 10 uM incubated for 48 hrs by qRT-PCR analysis; format: functional, cell-based; in short: as §1
[7] = test system: WSUDLCL2; test: Antiproliferative activity against human WSUDLCL2 cells harboring EZH2-Y641F mutant assessed as inhibition of cell growth at 10 uM incubated for 9 days by optical microscopic analysis; format: functional, cell-based; conditions: time 9.0 day
In short: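 WSU-DLCL-2 cells seeded at 5 × 10³ per well, incubated 24 h, then exposed to 10 μM compound for 9 days with medium refreshed. Cells photographed and counted on days 1, 3, 5, 7 and 9. Mean SD of three independent experiments, t-test versus DMSO.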

[8] = test system: MDA-MB-468; test: Downregulation of CHEK1 mRNA expression in human MDA-MB-468 cells at 10 uM incubated for 48 hrs by qRT-PCR analysis; format: functional, cell-based; in short: as §1
[9] = test system: A549; test: Downregulation of TACC3 mRNA expression in human A549 cells at 10 uM incubated for 48 hrs by qRT-PCR analysis; format: functional, cell-based; in short: as §1
[10] = test system: NCI-H1299; test: Downregulation of CENPK mRNA expression in human NCI-H1299 cells at 10 uM incubated for 48 hrs by qRT-PCR analysis; format: functional, cell-based; in short: as §1
[11] = test system: MDA-MB-468; test: Downregulation of […] mRNA expression in human MDA-MB-468 cells at 10 uM incubated for 48 hrs by qRT-PCR analysis; format: functional, cell-based; in short: as §1
[12] = test system: A549; test: Downregulation of CHEK1 mRNA expression in human A549 cells at 10 uM incubated for 48 hrs by qRT-PCR analysis; format: functional, cell-based; in short: as §1
[13] = test system: MDA-MB-468; test: Downregulation of CENPK mRNA expression in human MDA-MB-468 cells at 10 uM incubated for 48 hrs by qRT-PCR analysis; format: functional, cell-based; in short: as §1
[14] = test system: A549; test: Downregulation of […] mRNA expression in human A549 cells at 10 uM incubated for 48 hrs by qRT-PCR analysis; format: functional, cell-based; in short: as §1
[15] = test system: MDA-MB-468; test: Downregulation of CEP76 mRNA expression in human MDA-MB-468 cells at 10 uM incubated for 48 hrs by qRT-PCR analysis; format: functional, cell-based; in short: as §1
[16] = test system: A549; test: Downregulation of CENPK mRNA expression in human A549 cells at 10 uM incubated for 48 hrs by qRT-PCR analysis; format: functional, cell-based; in short: as §1
[17] = test system: A549; test: Downregulation of CEP76 mRNA expression in human A549 cells at 10 uM incubated for 48 hrs by qRT-PCR analysis; format: functional, cell-based; in short: as §1
[18] = test system: NCI-H1299; test: Antiproliferative activity against human NCI-H1299 cells harboring SWI/SNF mutant assessed as inhibition of cell growth at 10 uM treated for 9 days by optical microscopic analysis; format: functional, cell-based; conditions: time 9.0 day
In short: (§2)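 Cells seeded at 5 × 10³ per well, grown 24 h, then exposed to compound at 10 μM for 9 days with medium refreshed. Cells were photographed and counted on days 1, 3, 5, 7 and 9. For lines 1-2, EZH2-targeting or control shRNA was induced in the cells. Mean SD of three independent experiments; t-test against control.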

[19] = test system: A549; test: Antiproliferative activity against human A549 cells harboring SWI/SNF mutant assessed as inhibition of cell growth at 10 uM treated for 9 days by optical microscopic analysis; format: functional, cell-based; conditions: time 9.0 day; in short: as §2
[20] = test system: NCI-H1299; test: Downregulation of TACC3 mRNA expression in human NCI-H1299 cells at 10 uM incubated for 48 hrs by qRT-PCR analysis; format: functional, cell-based; in short: as §1
[21] = test system: NCI-H1299; test: Downregulation of CEP76 mRNA expression in human NCI-H1299 cells at 10 uM incubated for 48 hrs by qRT-PCR analysis; format: functional, cell-based; in short: as §1
[22] = target: Histone-lysine N-methyltransferase EZH2 (Homo sapiens, UniProt Q15910); format: cell-based, Sf9
Chain of Histone-lysine N-methyltransferase EZH2 (Q15910 whole entry): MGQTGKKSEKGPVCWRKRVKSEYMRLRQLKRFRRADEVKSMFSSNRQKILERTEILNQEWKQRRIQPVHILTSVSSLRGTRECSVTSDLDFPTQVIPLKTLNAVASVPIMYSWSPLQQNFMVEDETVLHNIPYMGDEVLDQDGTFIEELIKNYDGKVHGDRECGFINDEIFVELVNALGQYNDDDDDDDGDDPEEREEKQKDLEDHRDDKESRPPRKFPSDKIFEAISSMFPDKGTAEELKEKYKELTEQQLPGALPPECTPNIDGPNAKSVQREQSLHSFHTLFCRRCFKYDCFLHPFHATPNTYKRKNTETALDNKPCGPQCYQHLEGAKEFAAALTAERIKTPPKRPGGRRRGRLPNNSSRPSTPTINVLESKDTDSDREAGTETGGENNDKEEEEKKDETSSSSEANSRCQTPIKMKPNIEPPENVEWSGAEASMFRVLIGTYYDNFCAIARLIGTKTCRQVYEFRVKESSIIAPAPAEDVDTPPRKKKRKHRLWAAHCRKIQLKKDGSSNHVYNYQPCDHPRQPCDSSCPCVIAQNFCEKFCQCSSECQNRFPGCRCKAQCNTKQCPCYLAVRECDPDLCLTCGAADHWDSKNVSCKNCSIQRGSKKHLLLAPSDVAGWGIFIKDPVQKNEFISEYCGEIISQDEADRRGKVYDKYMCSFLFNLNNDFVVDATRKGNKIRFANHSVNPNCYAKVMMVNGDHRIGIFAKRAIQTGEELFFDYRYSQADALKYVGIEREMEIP

[23] = target: T1, Protein cereblon/Histone-lysine N-methyltransferase EZH2 (Homo sapiens) (UniProt Q15910+Q96SW2); test: PROTAC activity at CRBN E3 ligase/EZH2 in PRC2 complex in human WSUDLCL2 cells assessed as reduction in H3K27me3 level at 1 uM incubated for 48 hrs by Western blot analysis; format: cell-based
T1 sequence (Q15910 whole entry, looked up): as the sequence (Q15910 whole entry) above
T1 sequence (Q96SW2 whole entry, looked up): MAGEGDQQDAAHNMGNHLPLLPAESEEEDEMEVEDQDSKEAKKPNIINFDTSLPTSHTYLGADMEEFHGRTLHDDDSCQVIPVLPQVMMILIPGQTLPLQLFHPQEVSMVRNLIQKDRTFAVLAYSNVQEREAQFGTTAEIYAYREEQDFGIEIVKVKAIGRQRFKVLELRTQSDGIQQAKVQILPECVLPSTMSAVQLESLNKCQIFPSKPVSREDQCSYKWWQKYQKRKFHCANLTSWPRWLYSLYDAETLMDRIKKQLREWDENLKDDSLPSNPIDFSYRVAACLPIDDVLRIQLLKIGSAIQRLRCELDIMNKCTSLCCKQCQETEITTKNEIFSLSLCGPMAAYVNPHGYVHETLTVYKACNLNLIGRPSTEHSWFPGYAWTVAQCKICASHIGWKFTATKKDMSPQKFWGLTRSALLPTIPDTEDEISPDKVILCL
In short: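 WSU-DLCL-2 cells treated 48 h (1 μM for the single-concentration screen), lysed; SDS-PAGE, nitrocellulose transfer, 5% milk block, primary antibody 4 °C overnight, chemiluminescence. Bands quantified by densitometry, normalized to GAPDH, expressed relative to DMSO-treated cells; mean ± SD of three independent experiments, t-test.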

[24] = target: T1, Protein cereblon/Histone-lysine N-methyltransferase EZH2 (Homo sapiens); test: PROTAC activity at CRBN E3 ligase/EZH2 in PRC2 complex in human WSUDLCL2 cells assessed as reduction in RbAp48 level at 2.5 uM measured after 48 hrs by Western blot analysis; format: cell-based
In short: (§3)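 WSU-DLCL-2 cells exposed 48 h to PROTAC or control analogues at 2.5 μM, with thalidomide and EPZ6438 at 10 μM; PRC2 subunit levels then read by western blot.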

[25] = target: T1, Protein cereblon/Histone-lysine N-methyltransferase EZH2 (Homo sapiens); test: PROTAC activity at CRBN E3 ligase/EZH2 in PRC2 complex in human WSUDLCL2 cells assessed as reduction in SUZ12 level at 2.5 uM measured after 48 hrs by Western blot analysis; format: cell-based; in short: as §3
[26] = target: T1, Protein cereblon/Histone-lysine N-methyltransferase EZH2 (Homo sapiens); test: PROTAC activity at CRBN E3 ligase/EZH2 in PRC2 complex in human WSUDLCL2 cells assessed as reduction in EZH2 level at 2.5 uM measured after 48 hrs by Western blot analysis; format: cell-based; in short: as §3
[27] = target: T1, Protein cereblon/Histone-lysine N-methyltransferase EZH2 (Homo sapiens); test: PROTAC activity at CRBN E3 ligase/EZH2 in PRC2 complex in human WSUDLCL2 cells assessed as reduction in EED level at 2.5 uM measured after 48 hrs by Western blot analysis; format: cell-based; in short: as §3

Compound: CCN(c1cc(-c2ccc(CN3CCOCC3)cc2)cc(C(=O)NCc2c(C)cc(C)[nH]c2=O)c1C)C1CCOCC1
Activity [1]: inactive
Activity [2]: inactive
Activity [3]: inactive
Activity [4]: inactive
Activity [5]: inactive
Activity [6]: inactive
Activity [7]: Active
Activity [8]: inactive
Activity [9]: inactive
Activity [10]: inactive
Activity [11]: inactive
Activity [12]: inactive
Activity [13]: inactive
Activity [14]: inactive
Activity [15]: inactive
Activity [16]: inactive
Activity [17]: inactive
Activity [18]: inactive
Activity [19]: inactive
Activity [20]: inactive
Activity [21]: inactive

Compound: CC[C@H](C)n1cc(C)c2c(C(=O)NCc3c(C)cc(C)[nH]c3=O)cc(-c3ccc(N4CCN(CCCCCCCOc5cccc6c5C(=O)N(C5CCC(=O)NC5=O)C6=O)CC4)nc3)cc21 (some centres undefined)
pIC50 [22]: 8.20

Compound: CC[C@H](C)n1cc(C)c2c(C(=O)NCc3c(C)cc(C)[nH]c3=O)cc(-c3ccc(N4CCN(CCCCCCCCCCCOc5cccc6c5C(=O)N(C5CCC(=O)NC5=O)C6=O)CC4)nc3)cc21 (some centres undefined)
Activity [23]: Active
pIC50 [22]: 6.78

Compound: CC[C@H](C)n1cc(C)c2c(C(=O)NCc3c(C)cc(C)[nH]c3=O)cc(-c3ccc(N4CCN(CCCCOc5cccc6c5C(=O)N(C5CCC(=O)NC5=O)C6=O)CC4)nc3)cc21 (some centres undefined)
pIC50 [22]: 8.26

Compound: CCN(c1cc(-c2ccc(CN3CCN(CCCCCCCOc4cccc5c4C(=O)N(C4CCC(=O)NC4=O)C5=O)CC3)cc2)cc(C(=O)NCc2c(C)cc(C)n(C)c2=O)c1C)C1CCOCC1 (centres undefined)
Activity [24]: inactive
Activity [25]: inactive
Activity [26]: inactive
pIC50 [22]: 7.63
Activity [27]: inactive

Now from value to compound:

pIC50 [22]: 8.35
Compound: CCN(c1cc(-c2ccc(CN3CCN(CCCCCOc4cccc5c4C(=O)N(C4CCC(=O)NC4=O)C5=O)CC3)cc2)cc(C(=O)NCc2c(C)cc(C)[nH]c2=O)c1C)C1CCOCC1 (centres undefined)

Activity [23]: Active
pIC50 [22]: 8.47
Compound: CCN(c1cc(-c2ccc(CN3CCN(CCCCCCCCOc4cccc5c4C(=O)N(C4CCC(=O)NC4=O)C5=O)CC3)cc2)cc(C(=O)NCc2c(C)cc(C)[nH]c2=O)c1C)C1CCOCC1 (centres undefined)

Activity [23]: Active
pIC50 [22]: 8.43
Compound: CCN(c1cc(-c2ccc(CN3CCN(CCCCOc4cccc5c4C(=O)N(C4CCC(=O)NC4=O)C5=O)CC3)cc2)cc(C(=O)NCc2c(C)cc(C)[nH]c2=O)c1C)C1CCOCC1 (centres undefined)

Activity [23]: Active
pIC50 [22]: 7.82
Compound: CCN(c1cc(-c2ccc(CN3CCN(CCCCCCCCCOc4cccc5c4C(=O)N(C4CCC(=O)NC4=O)C5=O)CC3)cc2)cc(C(=O)NCc2c(C)cc(C)[nH]c2=O)c1C)C1CCOCC1 (centres undefined)

Activity [23]: Active
pIC50 [22]: 7.52
Compound: CCN(c1cc(-c2ccc(CN3CCN(CCCCCCCCCCCOc4cccc5c4C(=O)N(C4CCC(=O)NC4=O)C5=O)CC3)cc2)cc(C(=O)NCc2c(C)cc(C)[nH]c2=O)c1C)C1CCOCC1 (centres undefined)
